From ChEMBL document CHEMBL1177763, “Synthesis and biological activity of glycosyl-1H-1,2,3-triazoles” (Bioorg Med Chem Lett, 2010) come the findings set out here.

For one assay, the system named is Aspergillus oryzae. The assay can be described thus: Inhibition of Aspergillus oryzae CCF 1066 beta-N-acetylglucosaminidase at 2 mM.
In the next assay the test system is Penicillium oxalicum. Put plainly: Inhibition of Penicillium oxalicum CCF 1959 beta-N-acetylglucosaminidase at 2 mM.
The next assay has as its system Penicillium pittii. Put plainly: Inhibition of Penicillium pittii CCF 2277 beta-N-acetylglucosaminidase at 2 mM.
In another assay the test system is Talaromyces flavus. Put plainly: Inhibition of Talaromyces flavus CCF 2686 beta-N-acetylglucosaminidase at 2 mM.
Assay [1] has as its target T1, Killer cell lectin-like receptor subfamily B member 1A (Rattus norvegicus, UniProt P27471).
T1 sequence (P27471 whole entry): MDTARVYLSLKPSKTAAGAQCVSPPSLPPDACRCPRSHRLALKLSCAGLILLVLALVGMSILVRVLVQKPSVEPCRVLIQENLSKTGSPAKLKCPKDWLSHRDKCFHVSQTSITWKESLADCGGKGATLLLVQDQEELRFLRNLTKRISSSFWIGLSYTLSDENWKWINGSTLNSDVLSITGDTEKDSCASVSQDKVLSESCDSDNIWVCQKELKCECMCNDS
Put plainly: Binding affinity to fluorescein-labeled rat NKR-P1A after 2 hrs by fluorescence assay. The gist of the method:
(§1)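 Competitive displacement assay: the compound's ability to displace a high-affinity receptor ligand was measured on rat NKR-P1A and human CD69 activating receptors. Affinity was expressed relative to free N-acetyl-D-glucosamine as the reference ligand.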

Assay [2] has as its target T2, Early activation antigen CD69 (Homo sapiens, UniProt Q07108).
T2 sequence (Q07108 whole entry): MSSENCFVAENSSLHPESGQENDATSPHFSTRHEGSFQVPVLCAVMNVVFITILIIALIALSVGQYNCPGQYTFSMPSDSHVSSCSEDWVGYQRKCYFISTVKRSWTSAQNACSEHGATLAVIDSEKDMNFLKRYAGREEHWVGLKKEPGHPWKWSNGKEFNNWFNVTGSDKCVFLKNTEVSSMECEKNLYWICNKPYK
The assay can be described thus: Binding affinity to rhodamine-labeled human CD69 receptor after 2 hrs by fluorescence assay. Put shortly: as §1

The target of another assay is Beta-galactosidase (Escherichia coli, UniProt Q8VNN2). Put plainly: Inhibition of Escherichia coli beta-galactosidase.
The target in assay [3] is Alpha-galactosidase (Coffea arabica) (UniProt Q42656). Put plainly: Inhibition of green coffee bean alpha-galactosidase at 1 mM.
The next assay relates to Prunus dulcis. Put plainly: Inhibition of sweet almond beta-glucosidase at 1 mM.
In assay [4] the target is Beta-galactosidase (Escherichia coli) (UniProt Q8VNN2). Put plainly: Inhibition of Escherichia coli beta-galactosidase at 1 mM.
The target in assay [5] is T3, Beta-galactosidase (Aspergillus oryzae) (UniProt Q2U7N3).
T3 sequence (whole entry): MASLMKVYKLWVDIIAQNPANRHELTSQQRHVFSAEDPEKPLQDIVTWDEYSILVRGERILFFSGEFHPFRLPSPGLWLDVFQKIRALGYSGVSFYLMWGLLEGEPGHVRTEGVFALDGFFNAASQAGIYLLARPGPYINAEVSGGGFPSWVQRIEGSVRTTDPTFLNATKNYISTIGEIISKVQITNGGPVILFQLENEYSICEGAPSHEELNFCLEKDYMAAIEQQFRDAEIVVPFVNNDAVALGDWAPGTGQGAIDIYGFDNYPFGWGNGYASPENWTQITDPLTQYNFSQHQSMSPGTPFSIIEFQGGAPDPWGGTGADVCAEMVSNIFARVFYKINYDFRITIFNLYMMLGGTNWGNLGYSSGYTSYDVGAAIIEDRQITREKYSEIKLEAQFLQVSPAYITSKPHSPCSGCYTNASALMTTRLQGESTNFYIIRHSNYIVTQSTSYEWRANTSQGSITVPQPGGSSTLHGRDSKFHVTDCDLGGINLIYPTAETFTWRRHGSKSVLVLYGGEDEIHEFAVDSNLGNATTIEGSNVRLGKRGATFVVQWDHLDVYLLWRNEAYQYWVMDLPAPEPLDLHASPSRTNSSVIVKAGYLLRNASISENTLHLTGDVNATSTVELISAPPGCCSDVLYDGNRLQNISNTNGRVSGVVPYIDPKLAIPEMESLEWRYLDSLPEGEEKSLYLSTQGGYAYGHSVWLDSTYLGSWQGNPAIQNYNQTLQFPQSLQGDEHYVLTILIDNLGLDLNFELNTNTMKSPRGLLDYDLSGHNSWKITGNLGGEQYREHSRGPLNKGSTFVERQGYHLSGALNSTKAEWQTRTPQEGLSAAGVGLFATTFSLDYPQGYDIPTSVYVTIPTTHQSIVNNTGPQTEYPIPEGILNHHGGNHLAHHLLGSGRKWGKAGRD
The assay can be described thus: Inhibition of Aspergillus oryzae beta-galactosidase at 1 mM.

A further assay deals with Saccharomyces cerevisiae. The assay can be described thus: Inhibition of yeast alpha-glucosidase at 1 mM.

The structures appear in SMILES notation. Active and inactive are the calls of the source. The rule behind the calls is not given here.

Sequence of Beta-galactosidase (Q8VNN2 whole entry): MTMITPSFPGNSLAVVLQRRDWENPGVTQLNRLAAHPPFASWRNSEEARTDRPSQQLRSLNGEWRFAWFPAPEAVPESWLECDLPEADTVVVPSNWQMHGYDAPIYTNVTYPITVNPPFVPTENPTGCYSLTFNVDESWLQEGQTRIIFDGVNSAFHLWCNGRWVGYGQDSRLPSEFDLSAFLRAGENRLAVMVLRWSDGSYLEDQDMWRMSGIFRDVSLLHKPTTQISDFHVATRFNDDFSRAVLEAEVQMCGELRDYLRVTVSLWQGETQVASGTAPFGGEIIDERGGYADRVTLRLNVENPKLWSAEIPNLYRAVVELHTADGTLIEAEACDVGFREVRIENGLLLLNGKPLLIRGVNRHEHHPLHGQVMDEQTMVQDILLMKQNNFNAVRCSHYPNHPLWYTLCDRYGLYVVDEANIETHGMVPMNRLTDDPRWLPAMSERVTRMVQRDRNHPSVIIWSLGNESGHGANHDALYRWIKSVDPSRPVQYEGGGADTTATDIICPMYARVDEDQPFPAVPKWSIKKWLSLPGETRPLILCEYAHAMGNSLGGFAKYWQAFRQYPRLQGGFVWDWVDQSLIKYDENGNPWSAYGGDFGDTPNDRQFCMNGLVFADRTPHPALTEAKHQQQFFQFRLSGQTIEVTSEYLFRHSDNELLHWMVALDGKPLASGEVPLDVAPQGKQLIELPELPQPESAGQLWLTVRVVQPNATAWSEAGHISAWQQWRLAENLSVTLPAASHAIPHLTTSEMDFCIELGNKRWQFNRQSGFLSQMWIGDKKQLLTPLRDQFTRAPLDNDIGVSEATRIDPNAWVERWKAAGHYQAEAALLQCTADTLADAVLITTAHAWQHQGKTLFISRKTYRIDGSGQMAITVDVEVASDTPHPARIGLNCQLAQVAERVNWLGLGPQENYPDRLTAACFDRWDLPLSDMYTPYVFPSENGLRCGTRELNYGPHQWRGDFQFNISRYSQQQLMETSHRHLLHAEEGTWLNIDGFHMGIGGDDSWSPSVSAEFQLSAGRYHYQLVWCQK
Sequence of Beta-galactosidase (Escherichia coli) (Q8VNN2 whole entry, looked up): as the sequence (Q8VNN2 whole entry) above
Sequence of Alpha-galactosidase (Coffea arabica) (Q42656 16-378 limits assumed): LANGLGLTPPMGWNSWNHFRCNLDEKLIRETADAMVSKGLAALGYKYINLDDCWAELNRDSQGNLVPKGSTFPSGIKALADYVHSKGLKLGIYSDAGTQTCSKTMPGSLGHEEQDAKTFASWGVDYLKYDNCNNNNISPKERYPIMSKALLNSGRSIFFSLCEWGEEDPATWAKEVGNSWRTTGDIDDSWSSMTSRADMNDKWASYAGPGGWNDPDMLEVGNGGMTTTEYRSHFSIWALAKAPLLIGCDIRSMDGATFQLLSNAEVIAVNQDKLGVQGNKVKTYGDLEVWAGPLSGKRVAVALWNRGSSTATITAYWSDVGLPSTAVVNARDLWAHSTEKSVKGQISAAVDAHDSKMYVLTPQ

For orientation: IC50 means the concentration at which inhibition is half-maximal. The low end stands for higher potency, the high end for lower potency. As to `CC(=O)N[C@@H]1[C@@H](O)[C@H](O)[C@@H](CO)O[C@H]1n1ccnn1`, the inhibition result in the assay on Aspergillus oryzae, with Penicillium oxalicum, in the assay on Penicillium pittii and with Talaromyces flavus was “inactive” in each case. Further, the IC50 in assay [1] is 0.0631 µM; in assay [2] it was 3.98 µM.
For orientation: Ki means a measure of affinity in units of concentration, obtained from inhibition or displacement. High values mean weaker binding, low ones tighter binding. `OC[C@H]1O[C@@H](n2cc(-c3ccccc3)nn2)[C@H](O)[C@@H](O)[C@@H]1O` registered a Ki at Beta-galactosidase of 330 µM.
Regarding `CC(=O)N[C@@H]1[C@@H](O)[C@H](O)[C@@H](CO)O[C@H]1O` [N-ACETYLGLUCOSAMINE], the IC50 in assay [1] is 2 µM; in [2], 126 µM.
Turning to `OC[C@H]1O[C@H](n2ccnn2)[C@H](O)[C@@H](O)[C@H]1O`, in assay [3], the inhibition result was “inactive”.
Take `OC[C@H]1O[C@@H](n2ccnn2)[C@H](O)[C@@H](O)[C@@H]1O`: the inhibition entry with Prunus dulcis was “inactive”.
For `OC[C@H]1O[C@@H](n2ccnn2)[C@H](O)[C@@H](O)[C@H]1O`, the inhibition result in assay [4] and in [5] was “inactive” in each case.
With `OC[C@H]1O[C@H](n2ccnn2)[C@H](O)[C@@H](O)[C@@H]1O`, in the assay with Saccharomyces cerevisiae, the inhibition result was “inactive”.
